# From PubChem
# Pf Dd2 inh = P. falciparum Dd2 growth inhibitors, primary screen, SYBR Green fluorescence, single dose replicates | 72 h; hits give low values | activity change, % at 10 µM | hit rate 2.3% among 94,000 | AID 1159554, 2015; in the data active means activity change below about -80%; inconclusive means no clear call, values can overlap the other calls
# IDH1 R132H inh = inhibitors of IDH1 R132H reductase, primary screen, biochemical, plate reader, single point; Isocitrate dehydrogenase [NADP] cytoplasmic (Homo sapiens), O75874; diaphorase/resazurin fluorescence, 60 min; inhibition, % at 10 µM; hit rate 0.18% among 70,000; AID 624101, 2012; in the data active means inhibition above about 34%; inconclusive means no clear call, values can overlap the other calls; inactive means below about 11%;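 further: 0% = DMSO and 100% = no enzyme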
# Target sequence (O75874 whole entry R132H): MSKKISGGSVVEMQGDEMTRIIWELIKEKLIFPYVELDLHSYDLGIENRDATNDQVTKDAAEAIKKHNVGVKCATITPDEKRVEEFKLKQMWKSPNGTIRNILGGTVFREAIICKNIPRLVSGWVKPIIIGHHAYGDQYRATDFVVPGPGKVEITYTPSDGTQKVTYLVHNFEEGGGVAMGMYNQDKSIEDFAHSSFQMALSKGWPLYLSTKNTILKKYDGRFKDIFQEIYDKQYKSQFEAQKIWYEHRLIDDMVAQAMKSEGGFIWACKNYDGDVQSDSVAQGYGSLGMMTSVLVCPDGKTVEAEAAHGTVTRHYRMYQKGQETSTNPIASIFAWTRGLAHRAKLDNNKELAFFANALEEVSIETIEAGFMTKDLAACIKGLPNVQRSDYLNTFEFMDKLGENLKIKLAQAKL
# T cruzi growth-1 = T. cruzi intracellular proliferation inhibitors, primary screen, cell-based, beta-gal Tulahuen parasites, NIH3T3 host, luminescence | T. cruzi beta-gal in NIH3T3, GalScreen luminescence, 90 h | inhibition, % at 8.34 µM | hit rate 5.9% among 77,000;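 active means mean inhibition above about 93%, with at least 55% of replicates each passing it, limit read from the data, passing the limit was not always enough; inconclusive means only one of those two conditions holds; inactive means neither condition holds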
# KDM4C inh = inhibitors of GASC-1 (KDM4C) histone demethylase, primary screen, biochemical, single concentration HTS. Lysine-specific demethylase 4C (Homo sapiens), Q9H3R0. GST-KDM4C 2-372, H3K9me3 peptide, LANCE TR-FRET. inhibition, % at 12.5 µM. hit rate 0.15% among 96,000. AID 720574, 2013;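 active means mean replicate inhibition above about 25%, with at least 55% of replicates also reaching it, limit read from the data, passing the limit was not always enough; inconclusive means only one of those two conditions met; inactive means neither condition met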
#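 Assay system: GST-GASC-1 enzyme fragment 2-372 | Amount: 10 nM enzyme | Medium: HEPES buffer, pH 7.5, plus ascorbate | Reagent: H3K9me3 peptide substrate, Fe(II), 2-oxoglutarate | Doses: Single-point compound screen | Incubation: 30 min demethylation and 1 h detection at room temperature | Measured by: LANCE TR-FRET, excitation 340 nm, emissions 618 and 671 nm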
# T cruzi growth-2 = T. cruzi intracellular proliferation inhibitors, confirmation, cell-based, NIH3T3 host, beta-gal parasite, luminescence, cherry-pick; inhibition, % at 8.35 µM; T. cruzi beta-gal in NIH3T3, GalScreen luminescence, 90 h; AID 651739, 2012; shares compounds with T cruzi growth-1; hit rate 72% among 5,600;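 active means mean replicate inhibition above about 95% and at least 55% of replicates individually reaching it, limit read from the data; inconclusive means only one of the two criteria is met; inactive means neither criterion is met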
# T cruzi growth-3 = inhibitors of intracellular T. cruzi replication, confirmation, NIH3T3 host cells, beta-gal parasites, cherry-pick, set 2; shares compounds with T cruzi growth-1; T. cruzi beta-gal in NIH3T3, GalScreen luminescence, 90 h; inhibition, % at 2.09 µM; hit rate 21% among 5,600; AID 651740, 2012;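 active means mean inhibition above about 95%, with at least 55% of replicates also reaching it, limit read from the data; inconclusive means meets just one of the two conditions; inactive means meets neither condition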;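 further: plate controls were neutral control median for no effect and positive control median for full effect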
# 3T3 cytotox = cytotoxicity in mouse NIH/3T3 fibroblasts, confirmation, cytotoxicity control for T. cruzi proliferation inhibitor project, cell-based, cherry-pick, single point. cytotoxicity (signal decrease), % at 8.35 µM. shares compounds with T cruzi growth-1. AID 651742, 2012. NIH/3T3 viability, CellTiter-Glo ATP luminescence, 90 h. hit rate 14% among 5,600;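 active means mean signal decrease across replicates above about 35% based on untreated-well scatter, with enough replicates individually passing, limit read from the data; inconclusive means no rule stated though some were filed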;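 further: 0% = median of neutral control wells and 100% = median of positive control wells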
# 3T3 cytotox 2 = NIH/3T3 fibroblast cytotoxicity, confirmation, cytotoxicity control, cell-based, cherry-pick, single point, set 2; shares compounds with T cruzi growth-1; NIH/3T3 viability, CellTiter-Glo ATP luminescence, 90 h; inhibition, % at 24.9 µM; hit rate 56% among 5,600;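 active means mean loss of cell viability signal at or above a set limit, and enough replicates individually reaching it; inconclusive means meets only the mean limit or only the replicate share; inactive means meets neither condition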;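 further: 0% = median of neutral control wells and 100% = median of positive control wells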
# * marks the source's active call; other numbers are inactive results; ? = inconclusive; / = no result shown; ! = not active in a repeat. This is a sample that favours compounds with a hit; in the whole collection about 5.9% have one here.
SMILES,Pf Dd2 inh,IDH1 R132H inh,T cruzi growth-1,KDM4C inh,T cruzi growth-2,T cruzi growth-3,3T3 cytotox,3T3 cytotox 2
COCC#Cc1ccc([C@H]2[C@@H](CO)N3CCCCN(S(=O)(=O)c4ccccc4F)C[C@@H]23)cc1,-24,/,107*,0,106*,73,7,20
C/C=C/c1ccc([C@H]2[C@@H](C#N)N(c3nc(CC)cs3)[C@@H]2CO)cc1,-47,/,?,0,101*,23,1,6
C[C@@H]1CCCCO[C@H](CN(C)S(=O)(=O)c2ccc(F)cc2)[C@@H](C)CN([C@H](C)CO)C(=O)c2cc(NC(=O)Nc3ccc(F)cc3)ccc2O1,-31,-1,49,-1,/,/,/,/
Cc1noc(C)c1S(=O)(=O)Nc1cccc2c1O[C@H](CN(C)Cc1ccc(-c3ccccc3)cc1)[C@H](C)CN([C@H](C)CO)C2=O,-48,11,108*,0,54,29,-14,2
C[C@H](CO)N1C[C@H](C)[C@@H](CN(C)C(=O)Nc2ccc(F)cc2)Oc2cc(/C=C/c3ccccc3)ccc2S1(=O)=O,-67,0,124*,-3,109*,98*,-1,?
C[C@H](O)C#Cc1ccc([C@H]2[C@H]3CN(C(=O)c4ccc(F)cc4)CCCCN3[C@H]2CO)cc1,5,/,27,-1,/,/,/,/
COc1cccc(NC(=O)N(C)C[C@@H]2Oc3cc(-c4ccccc4F)ccc3S(=O)(=O)N([C@H](C)CO)C[C@H]2C)c1,-42,/,38,-1,/,/,/,/
CSc1nc(C)cc(OCC(=O)N2CCCCC2)n1,/,0,/,/,/,/,/,/
Cc1ccc(N(CC(=O)Nc2ccccc2F)S(C)(=O)=O)cc1Cl,/,0,/,/,/,/,/,/
Cc1oc(-c2ccc(Cl)cc2)cc1COC(=O)Nc1ccccc1,/,0,/,/,/,/,/,/
CCOC(=O)c1ccccc1NC(=O)CN1C(=O)c2cccc3cccc1c23,/,0,/,/,/,/,/,/
O=C(NC[C@@H]1N[C@@H](CO)[C@@H]1c1ccc(-c2ccccc2F)cc1)c1ccccn1,-17,/,102*,-3,45,13,-10,-7
C[C@@H]1CCCCO[C@@H](CN(C)C(=O)Cc2ccccc2)[C@H](C)CN([C@@H](C)CO)C(=O)c2cc(NS(=O)(=O)c3ccc(Cl)cc3)ccc2O1,6,/,100*,0,106*,74,3,47
COc1ccc(/C=N/NC(=O)c2ccc(C(=O)NO)cc2)cc1O,/,0,/,/,/,/,/,/
C[C@H]1CN([C@@H](C)CO)C(=O)c2cc(NS(=O)(=O)c3ccccc3)ccc2O[C@H]1CN(C)Cc1ccc(C(F)(F)F)cc1,-65,0,?,0,106*,62,16,8
C[C@@H]1CCCCO[C@H](CN(C)S(=O)(=O)c2ccc(F)cc2)[C@H](C)CN([C@@H](C)CO)C(=O)c2cc(NC(=O)Nc3ccc4c(c3)OCO4)ccc2O1,-81*,/,100*,-2,102*,72,-18,12
COc1ccc(S(=O)(=O)Nc2ccc3c(c2)C(=O)N([C@@H](C)CO)C[C@@H](C)[C@H](CN(C)Cc2ccc(Cl)c(Cl)c2)O3)cc1,-22,0,121*,1,96*,68,40*,105*
CCc1cnc(N2[C@H](CO)[C@@H](c3ccc(C#CC(C)C)cc3)[C@@H]2C#N)s1,-41,/,99*,-1,101*,104*,-2,52*
COc1ccc(C(=O)N2C[C@H]3[C@@H](c4ccccc42)[C@H](CO)N3Cc2ccc3c(c2)OCO3)cc1,-9,/,?,1,75,1,-7,33*
CC(C)NC(=O)Nc1cccc2c1O[C@H](CN(C)Cc1ccc(Oc3ccccc3)cc1)[C@H](C)CN([C@@H](C)CO)C2=O,-71,-1,54,-1,/,/,/,/
COc1ccc(S(=O)(=O)N(C)C[C@@H]2Oc3ccc(NC(=O)Cc4cn(C)c5ccccc45)cc3C(=O)N([C@H](C)CO)C[C@@H]2C)cc1,-85*,-10,101*,-4,97*,20,10,63*
COc1ccccc1C(=O)Nc1ccc2c(c1)C(=O)N(C)[C@H]1CC[C@H](CC(=O)Nc3cccc(C(C)C)c3)O[C@@H]1CO2,/,/,?,0,106*,68,30,23
C[C@@H]1CCCCO[C@@H](CN(C)C(=O)Nc2ccc3c(c2)OCO3)[C@@H](C)CN([C@H](C)CO)C(=O)c2cc(N(C)C)ccc2O1,-6,-3,96*!,-1,41,-8,-10,-9
Cc1cc(OCCCC(=O)Nc2sc3c(c2C#N)CCCC3)cc(C)c1Cl,/,0,/,/,/,/,/,/
C[C@@H]1CCCCO[C@@H](CN(C)Cc2ccc(Cl)c(Cl)c2)[C@@H](C)CN([C@H](C)CO)C(=O)c2cc(NC(=O)Nc3cccc4ccccc34)ccc2O1,-18,-1,120*,1,103*,77,-13,-17
SMILES,Pf Dd2 inh,IDH1 R132H inh,T cruzi growth-1,KDM4C inh,T cruzi growth-2,T cruzi growth-3,3T3 cytotox,3T3 cytotox 2
C[C@@H]1CN([C@@H](C)CO)C(=O)c2ccccc2-c2ccccc2CO[C@H]1CN(C)Cc1ccncc1,9,3,81,3,/,/,/,/
Cc1ccc(NC(=O)C2Cc3ccccc3CN2S(=O)(=O)c2ccc(C)cc2)cc1 (stereo unspecified),/,-1,/,/,/,/,/,/
CSc1ccccc1NC(=O)CN(c1cc(Cl)ccc1C)S(C)(=O)=O,/,0,/,/,/,/,/,/
C[C@@H]1CCCCO[C@@H](CN(C)C(=O)NC2CCCCC2)[C@H](C)CN([C@@H](C)CO)C(=O)c2cc(NS(=O)(=O)c3ccc(Cl)cc3)ccc2O1,-7,1,93,0,/,/,/,/
C[C@@H]1CCCCO[C@@H](CN(C)Cc2ccccc2)[C@H](C)CN([C@@H](C)CO)C(=O)c2cc(NC(=O)NC3CCCCC3)ccc2O1,-46,/,-112,-2,/,/,/,/
COC(=O)CCCCCCC(=O)N/N=C/[C@H](O)[C@@H](O)[C@@H](O)[C@H](O)CO,/,0,/,/,/,/,/,/
